Measurements taken from ChEMBL document CHEMBL1158477, “Synthesis, in vivo evaluation, and molecular modeling studies of new pyrazolo[5,1-c][1,2,4]benzotriazine 5-oxide derivatives. Identification of a bifunctional hydrogen bond area related to the inverse agonism” (J Med Chem, 2009).
Active and inactive are the calls of the source. The calls are words filed in the database; no cut-off is given here.

Key:
[1] = tested on: Mus musculus; test: Anticonvulsant activity against pentylenetetrazole-induced convulsions in CD1 albino mouse assessed as absence of convulsions at 1 mg/kg, ip preincubated for 30 mins before pentylenetetrazole challenge measured for 30 mins; format: functional, organism-based; design: dose 1 mg/kg
Procedure, shortened: (§1)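 Male CD-1 mice (22-24 g), drug in isotonic saline given ip; PTZ 90 mg/kg sc injected 30 min after drug. Occurrence of clonic generalized convulsions noted over 30 min, with shock and convulsion latency recorded. Controls received 1% CMC.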

[2] = tested on: Mus musculus; test: Anxiolytic activity in CD1 albino mouse at 1 mg/kg, ip after 20 mins by light/dark box test in presence of flumazenil; format: functional, organism-based; design: dose 1 mg/kg
Procedure, shortened: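 Male CD-1 mice given drug ip in saline, tested in a light/dark box. Number of transfers between compartments and time spent in the illuminated side recorded. Flumazenil given ip at 100 mg/kg as antagonist.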

[3] = tested on: Mus musculus; test: Anticonvulsant activity against pentylenetetrazole-induced shock in CD1 albino mouse assessed as absence of shocks at 1 mg/kg, ip preincubated for 30 mins before pentylenetetrazole challenge measured for 30 mins; format: functional, organism-based; design: dose 1 mg/kg; procedure, shortened: as §1
[4] = tested on: Mus musculus; test: Effect on ethanol-induced sleeping time in CD1 albino mouse assessed as increase in duration of loss of righting reflex at 1 mg/kg, ip preincubated 30 mins before ethanol challenge; format: functional, organism-based; design: dose 1 mg/kg
Procedure, shortened: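 Male CD-1 mice given drug ip in saline. Ethanol 4 g/kg ip injected 30 min after drug. Duration of loss of righting reflex taken as sleep time, capped at 210 min. Mean of 15-20 mice per group.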

[5] = tested on: Mus musculus; test: Anxiolytic activity in CD1 albino mouse at 10 mg/kg, po after 30 mins by light/dark box test; format: functional, organism-based; design: dose 10 mg/kg
Procedure, shortened: (§2)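 Male CD-1 mice (22-24 g) given test substance po in 1% CMC (10 mL/kg), tested 30 min later in a light/dark box. Transfers between compartments and time spent in the illuminated side were measured. Values are mean ± SEM of 15-20 mice; compared with controls.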

[6] = tested on: Mus musculus; test: Effect on ethanol-induced sleeping time in CD1 albino mouse assessed as increase in duration of loss of righting reflex at 30 mg/kg, po preincubated 30 mins before ethanol challenge; format: functional, organism-based; design: dose 30 mg/kg
[7] = tested on: Mus musculus; test: Anxiolytic activity in CD1 albino mouse at 30 mg/kg, po after 30 mins by light/dark box test in presence of flumazenil; format: functional, organism-based; design: dose 30 mg/kg
Procedure, shortened: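 Light/dark box in male CD-1 mice. Test substance given po in 1% CMC 30 min before the test, with flumazenil 100 mg/kg ip (saline) co-treatment. Transfers between compartments and time in the lit side recorded. Mean ± SEM of 15-20 mice.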

[8] = tested on: Mus musculus; test: Anxiolytic activity in CD1 albino mouse at 30 mg/kg, po after 30 mins by light/dark box test; format: functional, organism-based; design: dose 30 mg/kg; procedure, shortened: as §2
[9] = tested on: Mus musculus; test: Effect on learning and memory process in CD1 albino mouse assessed as decrease in retention latency at 30 mg/kg, po after 24 hrs by passive avoidance test; format: functional, organism-based; design: dose 30 mg/kg
Procedure, shortened: (§3)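 Step-through passive avoidance in a two-compartment box (lit and dark compartments joined by a guillotine door). Male CD-1 mice dosed po (1% CMC) 30 min before training; retention tested 24 h later. Training and retention latencies recorded; mean ± SEM of 15-20 mice versus controls.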

[10] = tested on: Mus musculus; test: Effect on ethanol-induced sleeping time in CD1 albino mouse assessed as increase in duration of loss of righting reflex at 10 mg/kg, po preincubated 30 mins before ethanol challenge; format: functional, organism-based; design: dose 10 mg/kg
[11] = tested on: Mus musculus; test: Effect on learning and memory process in CD1 albino mouse assessed as decrease in retention latency at 10 mg/kg, po after 24 hrs by passive avoidance test; format: functional, organism-based; design: dose 10 mg/kg; procedure, shortened: as §3
[12] = organism: Bos taurus; test: Displacement of [3H]flumazenil from GABAA/Benzodiazepine receptor in bovine brain at 10 uM
Procedure, shortened: (§4)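 Bovine brain membranes; displacement of specific [3H]flumazenil (Ro15-1788) binding. Percent inhibition measured at 10 μM; Ki determined only when inhibition at that concentration exceeded 80%. Ki given as mean ± SEM of five determinations.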

[13] = tested on: Mus musculus; test: Effect on spontaneous motility in CD1 albino mouse assessed as number of movement on plane board at 100 mg/kg, po after 30 mins by hole-board test; format: functional
Procedure, shortened: (§5)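 Hole-board test in male CD-1 mice: animals placed singly on the board and allowed to explore panel and holes. Test run 30 min after po dosing in 1% CMC (10 mL/kg). Hole entries (curiosity) and plane movements (spontaneous motility) counted; 10 mice per group, compared with CMC controls.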

[14] = tested on: Mus musculus; test: Effect on motor coordination in CD1 albino mouse assessed as number of falls form rotarod at 10 mg/kg, po […] measured for 30 seconds after 30 mins of dosing by rotarod test; format: functional; details: 10 mg/kg
Procedure, shortened: (§6)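 Rota-rod in male CD-1 mice with a pretest. Test substance given po in 1% CMC; falls from the rotating rod counted over 30 s, assessed 30 min after treatment.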

[15] = tested on: Mus musculus; test: Effect on explorative capacity in CD1 albino mouse assessed as curiosity-related number of head plugging activity on hole at 30 mg/kg, po after 30 mins by hole-board test; format: functional; details: 30 mg/kg; procedure, shortened: as §5
[16] = tested on: Mus musculus; test: Anticonvulsant activity against pentylenetetrazole-induced shock in CD1 albino mouse assessed as shock latency at 10 mg/kg, po preincubated for 30 mins before pentylenetetrazole challenge measured for 30 mins (RVb=253.1 +/- 13 seconds); format: functional; details: 10 mg/kg
[17] = tested on: Mus musculus; test: Anticonvulsant activity against pentylenetetrazole-induced convulsions in CD1 albino mouse assessed as convulsion latency at 30 mg/kg, po preincubated for 30 mins before pentylenetetrazole challenge measured for 30 mins (RVb=599 +/- 37.6 seconds); format: functional; details: 30 mg/kg
[18] = tested on: Mus musculus; test: Effect on motor coordination in CD1 albino mouse assessed as number of falls form rotarod at 30 mg/kg, po […] measured for 30 seconds after 30 mins of drug infusion by rotarod test; format: functional; details: 30 mg/kg; procedure, shortened: as §6
[19] = tested on: Mus musculus; test: Effect on explorative capacity in CD1 albino mouse assessed as curiosity-related number of head plugging activity on hole at 100 mg/kg, po after 30 mins by hole-board test; format: functional; procedure, shortened: as §5
[20] = tested on: Mus musculus; test: Effect on spontaneous motility in CD1 albino mouse assessed as number of movement on plane board at 50 mg/kg, po after 30 mins by hole-board test; format: functional; procedure, shortened: as §5
[21] = tested on: Mus musculus; test: Effect on spontaneous motility in CD1 albino mouse assessed as number of movement on plane board at 30 mg/kg, po after 30 mins by hole-board test; format: functional; details: 30 mg/kg; procedure, shortened: as §5
[22] = tested on: Mus musculus; test: Anticonvulsant activity against pentylenetetrazole-induced shock in CD1 albino mouse assessed as shock latency at 30 mg/kg, po preincubated for 30 mins before pentylenetetrazole challenge measured for 30 mins (RVb=253.1 +/- 13 seconds); format: functional; details: 30 mg/kg
[23] = Displacement of [3H]flumazenil from GABAA/Benzodiazepine receptor in bovine brain; design: species or system Bos taurus; procedure, shortened: as §4
[24] = tested on: Mus musculus; test: Effect on explorative capacity in CD1 albino mouse assessed as curiosity-related number of head plugging activity on hole at 50 mg/kg, po after 30 mins by hole-board test; format: functional; procedure, shortened: as §5
[25] = tested on: Mus musculus; test: Anticonvulsant activity against pentylenetetrazole-induced convulsions in CD1 albino mouse assessed as convulsion latency at 10 mg/kg, po preincubated for 30 mins before pentylenetetrazole challenge measured for 30 mins (RVb=599 +/- 37.6 seconds); format: functional; details: 10 mg/kg
[26] = tested on: Mus musculus; test: Effect on spontaneous motility in CD1 albino mouse assessed as number of movement on plane board at 10 mg/kg, po after 30 mins by hole-board test; format: functional; details: 10 mg/kg; procedure, shortened: as §5
[27] = tested on: Mus musculus; test: Effect on explorative capacity in CD1 albino mouse assessed as curiosity-related number of head plugging activity on hole at 10 mg/kg, po after 30 mins by hole-board test; format: functional; details: 10 mg/kg; procedure, shortened: as §5

For `CN1C(=O)CN=C(c2ccccc2)c2cc(Cl)ccc21`, the Activity [1] was “Active”, the Activity [2] was “inactive” and the Activity [3] was “Active”. The Activity [4] was “Active”.

In the case of `CC(Oc1ccc2c(c1)n1ncc(I)c1n[n+]2[O-])c1ccccc1` (stereo in doubt; (+)-16), the Activity [5] is reported as “Active”, the Activity [6] is reported as “Active” and the Activity [7] is reported as “inactive”. For the same compound, the Activity [8] was “Active”, the Activity [9] was “Active” and the Activity [10] was “Active”. For the same compound, the Activity [11] was “Active” and the Activity [12] was over 80%.

For `CC(Oc1ccc2c(c1)n1ncc(I)c1n[n+]2[O-])c1ccccc1` (single isomer, unassigned; (-)), the Activity [13] was 59.2, the Activity [14] was 2 and the Activity [15] was 34.5. It also gave an Activity [16] of 513 s, an Activity [17] of 549.2 s and an Activity [18] of 1.6. For the same compound, the Activity [19] was 22.9, the Activity [20] was 44 and the Activity [21] was 56.8. The Activity [22] was 323.7 s, the Ki [23] was 2.1 nM and the Activity [24] was 13.3. For the same compound, the Activity [25] was 1078 s, the Activity [26] was 61.9 and the Activity [27] was 27.
